Measurements as given in PubChem BioAssay AID651647 (Sanford-Burnham Center for Chemical Genomics, 2012).
Screen size: about 360,000 compounds; about 220 (0.061%) were called active. Only a selection was taken, and actives are over-represented in it overall. Values without a mark were called inactive.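 How the source made its calls: active means GFP/RFP ratio change of at least 30% with cell ATP level not reduced by more than half and red fluorescence within 50% of control; inactive means the rest, inconclusive results apart.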

Target: Matrix metalloproteinase-14 (Homo sapiens) (UniProt P50281)
Experiment: blockers of MT1-MMP proenzyme processing, primary screen, HT1080 RFP-PRO-GFP cells, GFP/RFP fluorescence (AID 651647)
Conditions: overnight, at 20 µM, hits give high values, percent of plate control window, DMSO zero
In short: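 Assay system: HT1080 RFP-PRO-GFP cells | Dosing: 20 µM single dose, 1% DMSO | Incubation: Cells overnight before dosing, compound overnight, 37 °C, 5% CO2 | Evaluation: GFP/RFP fluorescence ratio | Control set: DMSO-only wells and HT1080 RFP-L50D-GFP cell wells as references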

SMILES | GFP/RFP ratio change
COc1ccc2c(c1OC)C(=O)N(c1ncn[nH]1)C2 | 5.29%
CC(C)(C)OC(=O)N1CCN(C(=O)c2[nH]c(C(F)(F)F)nc2-c2ccccc2)CC1 | 3.61%
CC1(C)CC(=O)NC=C(c2ccccc2)C1 | 0.817%
COC(=O)CN1C(=O)[C@H]2[C@@H](/C=C/c3ccccc3)N3C(=O)CN(Cc4ccccc4)C(=O)[C@@]3(Cc3ccccc3)[C@H]2C1=O | 2.05%
CN(CC(=O)NC(=O)Nc1ccccc1F)Cc1ccccc1 | 1.45%
COc1ccc2c(c1)C=CC1(O2)N(CCO)c2ccccc2C1(C)C (stereo unspecified) | 52% (active)
Cc1cccc(C)c1NC(=O)C(Cl)C(=O)c1ccccc1 (stereo unspecified) | -3.13%
CCCCCc1ccc(-c2ccc(C(=O)O)cc2)nc1 | 0.418%
Cc1ccc(CNC(=O)CC2Sc3ccccc3NC2=O)cc1 (stereo unspecified) | 0.784%
Cc1cn(C2CC(O)C(CO)O2)c(=O)n(CCCc2ccccc2)c1=O (stereo unspecified) | 5.06%
CC(C)C(NC(=O)c1cccc(S(=O)(=O)N2CCOCC2)c1)C(=O)NCCc1ccccn1 (stereo unspecified) | -6.01%
Cc1ccc2c(c1)N(S(=O)(=O)c1cc(-c3cc(C)no3)ccc1C)CCO2 | 0.714%
CCc1ccc(NC(=O)N[C@H](C(=O)O)C(C)CC)cc1 (stereo partly specified) | 2.36%
Cc1cc(-c2nnc(CCC(=O)NC(c3ccccc3)c3ccccc3)o2)no1 | -0.114%
COC(=O)c1cnc(Nc2cc(C)ccc2OC)c2ccccc12 | -1.73%
CCc1nonc1NC(=O)c1oc2ccc(Cl)cc2c1C | 3.45%
CC[N+]1(CC)CC2=Cc3ccccc3CC2C1 (stereo unspecified) | 0.892%
CN(C)c1ccc(NC(=O)CN2C3CCCC2CC(NC(=O)c2ccccc2)C3)cc1 (stereo unspecified) | 6.85%
CC(=O)c1cc2c(cc1NC(=O)CN1CCCCCC1)OCO2 | -5.12%

SMILES | GFP/RFP ratio change
COc1ccc2oc(C(=O)N(CC(C)C)C3CCS(=O)(=O)C3)c(C)c2c1 (stereo unspecified) | 1.26%
CCOc1ccc(NC(=O)[C@H](C)NC(=O)C2CC(=O)N(c3ccc(OC)cc3)C2)cc1 (stereo partly specified) | 0.231%
CC1(C)CC(=O)C(N=Nc2ccc(S(=O)(=O)N3CCCCCC3)cc2)=C(O)C1 | 3.46%
C[C@@H](CN1CCC[C@H]1CN1C(N)=NC[C@@H]1Cc1ccccc1)N1C[C@@H](Cc2ccccc2)N(CCCC2CCCC2)C1=N | 1.74%
Cc1cc(C)c(C#N)c(SCS(=O)c2ccc(C(C)(C)C)cc2)n1 (stereo unspecified) | 3.13%
COCCNC(=O)COc1ccc(N(C)S(=O)(=O)c2ccc3ccccc3c2)cc1 | 0.935%
N/C(=N\OS(=O)(=O)c1cccc([N+](=O)[O-])c1)c1ccncc1 | 1.12%
CN(C(=O)c1cccc(NC(=O)C2CCN(C(=O)OC(C)(C)C)CC2)c1)C1CCC1 | 6.42%
CN(C)S(=O)(=O)c1cccc(NC(=O)COc2ccc3ccccc3c2)c1 | 3.9%
O=C1CCCC(O)=C1N=Nc1ccc2ncsc2c1 | 4.19%
O=C(CSc1nc(C2CC2)nc2ccccc12)Nc1cccc(O)c1 | -3.6%
O=C(CSc1nnc(-c2ccoc2)o1)N1CCOCC1 | -1.67%
CC(C)(C)Cc1c(C2CCCCC2)nc2ccc(Br)cn12 | -6.01%
Cc1[nH]c2ccccc2c1-c1ccc(Cl)nn1 | -0.969%
O=c1[nH]nc(SCCS(=O)(=O)c2ccc(F)cc2)n1-c1ccccc1C(F)(F)F | 1.01%
O=C(c1ccco1)N1CCN(C(=O)C2CC(c3ccc(F)cc3)=NO2)CC1 (stereo unspecified) | 1.83%
CCOC(=O)C1C(C)C(C(C)(C)C)N(S(=O)(=O)c2ccc(C)cc2)C1c1ccccc1 (stereo unspecified) | -10.4%
COc1cc(C(=S)NCc2ccccc2)cc(Br)c1O | 4.38%
O=C(CP(=O)(c1ccccc1)c1ccccc1)N1CCOCC1 | 1.97%

SMILES | GFP/RFP ratio change
COc1ccc(C(=O)COC(=O)c2c(C)noc2C)cc1Cl | 0.327%
N#CCSc1nc2ccc(N3CCOCC3)cc2c(=O)n1CCc1ccccc1 | 9.47%
COc1ccc(-c2cc(NC(C)=O)c3ncc(-c4cc(OC)c(OC)c(OC)c4)n3c2)cn1 | -4.94%
COc1ccc(C(=O)CN2C(=O)NC(C)(c3ccc(C)cc3)C2=O)cc1OC (stereo unspecified) | 5.51%
Cc1nn(C)c(Oc2ccccc2)c1CCNS(=O)(=O)c1ccc(F)cc1 | 0.853%
O=C(C1CCN(S(=O)(=O)Cc2ccccc2)CC1)N1CCCc2ccccc21 | -2.92%
O=S1(=O)CC(N2CCN(CCO)CC2)CN1C1CCCC1 (stereo unspecified) | -0.753%
O=C(Nc1ccn(CCCNCc2ccc3[nH]ccc3c2)c(=O)n1)OCc1ccccc1 | -0.535%
CNC(=O)c1[nH]cnc1C(=O)N[C@@H](CC(C)C)C(=O)OCc1ccccc1 | 3.79%
COc1cc(C2C(N3C(=O)c4ccccc4C3=O)C(=O)N2c2ccc(C)c(C)c2)cc(OC)c1OC (stereo unspecified) | 4.49%
S=C1Nc2cc(Cl)ccc2Sc2ccccc21 | 1.33%
COc1ccc(-c2noc(C(C)NS(=O)(=O)c3ccc(NC(C)=O)cc3)n2)cc1 (stereo unspecified) | -4.06%
CCn1cc(CCC(=O)NCc2ccc(F)cc2)c2ccccc21 | 1.53%
CCc1ccnc(NS(=O)(=O)c2ccc3c(c2)OCCO3)c1 | 3.33%
CC(C)[C@H](NC(=O)N1CCn2c1nc1ccccc12)C(=O)NCCc1ccccc1 | 1.13%
COC(=O)C(NS(=O)(=O)c1ccc(F)cc1)c1ccccc1 (stereo unspecified) | 0.566%
CCCOC1CCCN(C(=O)c2cc(COc3cncc(Cl)c3)on2)C1 (stereo unspecified) | 0.805%
COc1ccc(NC(=O)C(C)N2c3cccc4cccc(c34)S2(=O)=O)c(OC)c1 (stereo unspecified) | 3.17%
